This is an account of results in ChEMBL document CHEMBL1133723, “Developing a dynamic pharmacophore model for HIV-1 integrase” (J Med Chem, 2000).

Test [1] deals with Human immunodeficiency virus type 1 integrase (Human immunodeficiency virus 1) (UniProt Q7ZJM1). Put plainly: Inhibitory activity against HIV-1 integrase at 25 uM. The essentials:
(§1)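 Integration reaction with HIV-1 integrase, run as in an earlier published method except for the detection step. The integration product was detected with digoxygenin-labelled oligonucleotides and an anti-digoxygenin antibody conjugated to horseradish peroxidase. Compounds were tested at 1 mM, 200 µM and 25 µM.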

For test [2] the target is unchanged. Nature of the test: Inhibitory activity against HIV-1 integrase at 1 mM. The procedure, abridged:
as §1

Test [3] has the same target. Put plainly: Inhibitory activity against HIV-1 integrase at 200 uM. The procedure, abridged:
as §1

The target is the same in test [4]. Put plainly: Inhibition against HIV-1 integrase at 25 uM. The procedure, abridged: as §1
Test [5] has the same target. Conditions: at 1 mM.
The target is the same in test [6]. The note with it: at 200 µM.

Each structure is given as a SMILES string. Where a SMILES comes first, the peptide text is derived from it. The star is where a group is joined. pNA = O=[N+]([O-])c1ccc(N*)cc1; Boc = CC(C)(C)OC(=O)*; Bn = c1ccc(C*)cc1

The inhibition is the share of the control response that was lost under treatment. For `N=C(NCCCCCCNC(=N)NC(=N)Nc1ccc(Cl)cc1)NC(=N)Nc1ccc(Cl)cc1`, the figures for the inhibition in test [1], in test [2] and in test [3] were below 50%, above 50% and below 50%, respectively.

Regarding `CCCCCCCCCCCCC/C=C/C(O)C(N)CO[C@@H]1O[C@H](CO)[C@H](O)[C@H](O)[C@H]1O` (stereo partly specified), the inhibition is below 50% in test [4], above 50% in test [5] and below 50% in test [6].

For `Nc1nc(=O)c2c([nH]1)NCC(CNc1ccc(C(=O)N[C@@H](CCC(=O)O)C(=O)O)cc1)=N2`, the figures for the inhibition in test [1], in test [2] and in test [3] were below 50%, above 50% and above 50%, respectively.

For the molecule `O=C(O[C@@H]1Cc2c(O)cc(O)cc2O[C@@H]1c1cc(O)c(O)c(O)c1)c1cc(O)c(O)c(O)c1`, the inhibition in test [4], in test [5] and in test [6] was above 50% in each case.

Take `CC(C)(C)OC(=O)N[C@@H](COCc1ccccc1)C(=O)NCC(=O)N[C@@H](CCCN=C(N)N)C(=O)Nc1ccc([N+](=O)[O-])cc1` (Boc-Ser(Bn)-Gly-Arg-pNA): the results for the inhibition in test [4], in test [5] and in test [6] were below 50%, above 50% and below 50%, respectively.

Regarding `NC(=O)c1ccccc1NC(=O)Nc1cc(NC(=O)Nc2ccccc2C(N)=O)c(Br)cc1Br`, the inhibition in test [4] was below 50%; in test [5], above 50%; in test [6], above 50%.

As to `N/N=C(\S)Nc1ccc(N/C(S)=N/N)cc1`, the inhibition in test [4] was below 50%; in test [5], above 50%; in test [6], below 50%.
